Measured values from ChEMBL document CHEMBL1165950, “Design and synthesis of new potent anticancer pyrazoles with high FLT3 kinase inhibitory selectivity” (Bioorg Med Chem, 2010).

What was measured:
Format in all cases: functional
MDA-MB-435 = test: Cytotoxicity against human MDA-MB-435 cells assessed as cell growth at 0.001 uM after 48 hrs by sulforhodamine B assay; details: MDA-MB-435, 48 h, read-out: Activity
NCI-H322M [1] = test: Cytotoxicity against human NCI-H322M cells assessed as cell growth at 1 uM after 48 hrs by sulforhodamine B assay; details: read-out: Activity
786-0 = test: Cytotoxicity against human 786-0 cells assessed as cell growth at 0.01 uM after 48 hrs by sulforhodamine B assay; details: 786-0, 48 h, read-out: Activity
Method in brief: (§1)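 NCI-60 five-dose screen. Cells were grown in RPMI 1640 with 5% FBS and 2 mM L-glutamine, plated at 5000–40,000 cells/well and preincubated for 24 h. Time-zero plates were TCA-fixed. DMSO-solubilized drug was added at five concentrations (10-fold or ½-log serial dilutions) for 48 h at 37 °C, 5% CO2. Cells were TCA-fixed, stained with 0.4% SRB and read at 515 nm. Percent growth used time-zero, control and test absorbances.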

HCT-15 = test: Cytotoxicity against human HCT15 cells assessed as cell growth at 0.01 uM after 48 hrs by sulforhodamine B assay; details: HCT-15, 48 h, read-out: Activity
TK-10 = test: Growth inhibition of human TK10 cells after 48 hrs by sulforhodamine B assay; details: TK-10, 48 h; for CC50: read-out: LC50 (the source's name)
Method in brief: (§2)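 NCI 60-cell screen, five-dose mode. Cells grown in RPMI 1640 with 5% FBS and 2 mM L-glutamine and plated at 5000-40,000 cells/well according to doubling time. After 24 h preincubation, a Tz plate was TCA-fixed. Five concentrations (10-fold or 1/2 log dilutions) were applied for 48 h at 37 °C. SRB staining read at 515 nm. IC50 taken from [(Ti-Tz)/(C-Tz)]×100 = 50.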

BT-549 = test: Growth inhibition of human BT549 cells after 48 hrs by sulforhodamine B assay; details: BT-549, 48 h; for CC50: read-out: LC50 (the source's name)
Method in brief: (§3)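 NCI five-dose SRB assay in RPMI 1640 with 5% FBS and 2 mM L-glutamine. Cells were preincubated 24 h, then exposed 48 h at 37 °C to five concentrations (10-fold or half-log serial dilutions from DMSO stocks). TCA fixation, SRB staining, and absorbance at 515 nm followed. IC50 was taken where [(Ti−Tz)/(C−Tz)]×100 = 50, with Tz as time-zero cell density.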

SF-268 = test: Cytotoxicity against human SF268 cells assessed as cell growth at 10 uM; details: read-out: Activity
Method in brief: (§4)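 NCI-60 screen: cells grown in RPMI 1640 with 5% FBS and 2 mM L-glutamine, plated at 5000–40,000 cells/well according to doubling time, and preincubated 24 h at 37 °C, 5% CO2. The single 10 µM dose (DMSO stock) was added, then incubated 48 h. Cells were TCA-fixed and stained with 0.4% SRB, read at 515 nm, and growth % calculated against time-zero and control plates.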

LOX IMVI [2] = test: Cytotoxicity against human LOXIMVI cells assessed as cell growth at 10 uM after 48 hrs by sulforhodamine B assay; details: read-out: Activity
SNB-19 [3] = test: Growth inhibition of human SNB19 cells after 48 hrs by sulforhodamine B assay; details: SNB-19, 48 h; for CC50: read-out: LC50 (the source's name); method in brief: as §2
HT-29 = test: Cytotoxicity against human HT-29 cells assessed as cell growth at 10 uM after 48 hrs by sulforhodamine B assay; details: HT-29, 48 h, read-out: Activity
MOLT-4 = test: Cytotoxicity against human MOLT4 cells assessed as cell growth at 10 uM after 48 hrs by sulforhodamine B assay; details: MOLT-4, 48 h, read-out: Activity
SR = test: Cytotoxicity against human SR cells assessed as cell growth at 10 uM after 48 hrs by sulforhodamine B assay; details: read-out: Activity
U-251 [4] = test: Cytotoxicity against human U251 cells assessed as cell growth at 10 uM; details: read-out: Activity; method in brief: as §4
MDA-MB-468 = test: Cytotoxicity against human MDA-MB-468 cells assessed as cell growth at 10 uM after 48 hrs by sulforhodamine B assay; details: MDA-MB-468, 48 h, read-out: Activity
OVCAR-4 = test: Growth inhibition of human OVCAR4 cells after 48 hrs by sulforhodamine B assay; details: OVCAR-4, 48 h; for CC50: read-out: LC50 (the source's name); method in brief: as §2
SF-539 [5] = test: Growth inhibition of human SF539 cells after 48 hrs by sulforhodamine B assay; details: SF-539, 48 h; for CC50: read-out: LC50 (the source's name); method in brief: as §2
SF-539 [6] = test: Cytotoxicity against human SF539 cells assessed as cell growth at 1 uM after 48 hrs by sulforhodamine B assay; details: SF-539, 48 h, read-out: Activity
T47D = test: Cytotoxicity against human T47D cells assessed as cell growth at 0.001 uM after 48 hrs by sulforhodamine B assay; details: read-out: Activity
SNB-19 [7] = test: Cytotoxicity against human SNB19 cells assessed as cell growth at 0.001 uM after 48 hrs by sulforhodamine B assay; details: SNB-19, 48 h, read-out: Activity
Malme-3M = test: Growth inhibition of human MALME-3M cells after 48 hrs by sulforhodamine B assay; details: for CC50: read-out: LC50 (the source's name); method in brief: as §2
COLO 205 = test: Growth inhibition of human COLO205 cells after 48 hrs by sulforhodamine B assay; details: COLO 205, 48 h; for CC50: read-out: LC50 (the source's name); method in brief: as §3
U-251 [8] = test: Growth inhibition of human U251 cells after 48 hrs by sulforhodamine B assay; details: U-251, 48 h; for CC50: read-out: LC50 (the source's name); method in brief: as §2
A549 = test: Cytotoxicity against human A549 cells assessed as cell growth at 0.001 uM after 48 hrs by sulforhodamine B assay; details: A549, 48 h, read-out: Activity; method in brief: as §1
OVCAR-5 = test: Cytotoxicity against human OVCAR5 cells assessed as cell growth at 10 uM after 48 hrs by sulforhodamine B assay; details: OVCAR-5, 48 h, read-out: Activity
CAKI-1 = test: Cytotoxicity against human Caki1 cells assessed as cell growth at 0.01 uM after 48 hrs by sulforhodamine B assay; details: CAKI-1, 48 h, read-out: Activity
NCI-H322M [9] = test: Cytotoxicity against human NCI-H322M cells assessed as cell growth at 0.001 uM after 48 hrs by sulforhodamine B assay; details: read-out: Activity
LOX IMVI [10] = test: Cytotoxicity against human LOXIMVI cells assessed as cell growth at 0.001 uM after 48 hrs by sulforhodamine B assay; details: read-out: Activity
M14 = test: Cytotoxicity against human M14 cells assessed as cell growth at 100 nM after 48 hrs by sulforhodamine B assay; details: M14, 48 h, read-out: Activity
CCRF-CEM = test: Cytotoxicity against human CCRF-CEM cells assessed as cell growth at 1 uM after 48 hrs by sulforhodamine B assay; details: read-out: Activity; method in brief: as §1

COc1cc(C)cc(-c2c(-c3ccnc(-c4ccc(N(C)C)cc4)c3)cnn2CC#N)c1 gave a growth at 0.001 µM (MDA-MB-435) of 88%, a growth at 1 µM (NCI-H322M [1]) of 34% and a growth at 0.01 µM (786-0) of 55%. For the same compound, the growth at 0.01 µM (HCT-15) was 12%, the GI50 (TK-10) was 0.636 µM and the TGI (TK-10) was over 100 µM. For the same compound, the CC50 (TK-10) was over 100 µM, the GI50 (BT-549) was 0.0751 µM and the TGI (BT-549) was 0.514 µM. The CC50 (BT-549) was over 100 µM, the growth at 10 µM (SF-268) was 26.4% and the growth at 10 µM (LOX IMVI [2]) was 10%. For the same compound, the GI50 (SNB-19 [3]) was 0.362 µM, the TGI (SNB-19 [3]) was over 100 µM and the CC50 (SNB-19 [3]) was over 100 µM. It also gave a growth at 10 µM (HT-29) of -48%, a growth at 10 µM (MOLT-4) of 1% and a growth at 10 µM (SR) of -38%. The growth at 10 µM (U-251 [4]) was 11.2%, the growth at 10 µM (MDA-MB-468) was -59% and the GI50 (OVCAR-4) was 0.27 µM. The TGI (OVCAR-4) was over 100 µM, the CC50 (OVCAR-4) was over 100 µM and the GI50 (SF-539 [5]) was 0.127 µM. The CC50 (SF-539 [5]) was over 100 µM, the growth at 1 µM (SF-539 [6]) was 1% and the growth at 0.001 µM (T47D) was 90%. It also gave a growth at 0.001 µM (SNB-19 [7]) of 90%, a GI50 (Malme-3M) of 0.0598 µM and a TGI (Malme-3M) of over 100 µM. It also gave a CC50 (Malme-3M) of over 100 µM, a GI50 (COLO 205) of 0.22 µM and a TGI (COLO 205) of over 100 µM. It also gave a CC50 (COLO 205) of over 100 µM, a GI50 (U-251 [8]) of 0.178 µM and a TGI (U-251 [8]) of over 100 µM. For the same compound, the CC50 (U-251 [8]) was over 100 µM, the growth at 0.001 µM (A549) was 95% and the growth at 10 µM (OVCAR-5) was 97%. For the same compound, the growth at 0.01 µM (CAKI-1) was -6%, the growth at 0.001 µM (NCI-H322M [9]) was 97% and the growth at 0.001 µM (LOX IMVI [10]) was 88%. For the same compound, the growth at 0.1 µM (M14) was -16% and the growth at 1 µM (CCRF-CEM) was 6%.
For COc1cc(C)cc(-c2nn(CC#N)cc2-c2ccc(-c3cccc(C(C)=O)c3)nc2)c1, the growth at 0.001 µM (MDA-MB-435) was 101%, the growth at 1 µM (NCI-H322M [1]) was 24% and the growth at 0.01 µM (786-0) was 97%. The growth at 0.01 µM (HCT-15) was 100%, the GI50 (TK-10) was 3.28 µM and the TGI (TK-10) was 11.5 µM. For the same compound, the CC50 (TK-10) was over 100 µM, the GI50 (BT-549) was 2.73 µM and the TGI (BT-549) was 15.1 µM. The CC50 (BT-549) was over 100 µM, the growth at 10 µM (SF-268) was 49.3% and the growth at 10 µM (LOX IMVI [2]) was 6%. The GI50 (SNB-19 [3]) was 6.62 µM, the TGI (SNB-19 [3]) was over 100 µM and the CC50 (SNB-19 [3]) was over 100 µM. It also gave a growth at 10 µM (HT-29) of -11%, a growth at 10 µM (MOLT-4) of 14% and a growth at 10 µM (SR) of 28%. The growth at 10 µM (U-251 [4]) was 11.8%, the growth at 10 µM (MDA-MB-468) was -53% and the GI50 (OVCAR-4) was 3.76 µM. The TGI (OVCAR-4) was over 100 µM, the CC50 (OVCAR-4) was over 100 µM and the GI50 (SF-539 [5]) was 1.73 µM. The TGI (SF-539 [5]) was 4.65 µM, the CC50 (SF-539 [5]) was over 100 µM and the growth at 1 µM (SF-539 [6]) was -39%. For the same compound, the growth at 0.001 µM (T47D) was 88%, the growth at 0.001 µM (SNB-19 [7]) was 101% and the GI50 (Malme-3M) was 3.76 µM. For the same compound, the TGI (Malme-3M) was 96.4 µM, the CC50 (Malme-3M) was over 100 µM and the GI50 (COLO 205) was 1.85 µM. The TGI (COLO 205) was 4.13 µM, the CC50 (COLO 205) was 9.2 µM and the GI50 (U-251 [8]) was 3.17 µM. It also gave a TGI (U-251 [8]) of 13.5 µM, a CC50 (U-251 [8]) of over 100 µM and a growth at 0.001 µM (A549) of 97%. It also gave a growth at 10 µM (OVCAR-5) of -18%, a growth at 0.01 µM (CAKI-1) of 96% and a growth at 0.001 µM (NCI-H322M [9]) of 94%. For the same compound, the growth at 0.001 µM (LOX IMVI [10]) was 98%, the growth at 0.1 µM (M14) was 58% and the growth at 1 µM (CCRF-CEM) was 13%.
